These results are taken from ChEMBL document CHEMBL4266019, “Discovery and Structure-Activity-Relationship Study of N-Alkyl-5-hydroxypyrimidinone Carboxamides as Novel Antitubercular Agents Targeting Decaprenylphosphoryl-β-d-ribose 2'-Oxidase” (J Med Chem, 2018).

The structures appear in SMILES notation. Values after ≈ are worked out from the molar mass of the structure shown. Active and inactive are the calls of the source. No cut-off for these calls is given here.

Experiment [1] deals with HepG2. Put plainly: Cytotoxicity against human HepG2 cells in presence of galactose. Format: cell-based. The essentials:
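HepG2 cells tested in DMEM/10% FBS containing galactose.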

Experiment [2] deals with HepG2. Put plainly: Cytotoxicity against human HepG2 cells in presence of glucose. Format: cell-based. The method in brief: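 HepG2 cells tested in DMEM/10% FBS supplemented with glucose.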
Experiment [3] has as its system Mycobacterium tuberculosis. Put plainly: Bactericidal activity against Mycobacterium tuberculosis H37Rv under aerobic condition after 7 days. Format: functional, organism-based. The method in brief:
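Log-phase H37Rv (OD650 0.2) diluted 1000-fold in 7H9/ADC and exposed to 1×, 5×, 10×, 20× and 50× MIC in duplicate. Sampled at days 1, 2, 4 and 7; CFU counted on 7H11/OADC plates.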

The test system of experiment [4] is Mycobacterium tuberculosis. Put plainly: Antitubercular activity against Mycobacterium tuberculosis H37Rv after 7 to 14 days in presence of GAST medium by two fold serial dilution method. The class given is functional. The essentials:
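MIC in GAST (glycerol/alanine/salts/Tween 80 defined medium), strain H37Rv; screening hits tested as duplicate 12-point MIC determinations with MgCl2 at 0.06, 6 or 60 mM.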

Experiment [5] has as its system Mycobacterium tuberculosis. Briefly: Antitubercular activity against Mycobacterium tuberculosis H37Rv assessed as induction of DNA damage by precA-LUX/pradA-LUX reporter-gene assay. The class given is functional, organism-based. The essentials: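 DNA-damage read-out: induction of the recA and radA promoters measured as luminescence in H37Rv precA-LUX and pradA-LUX reporter strains.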

Experiment [6] concerns the target T1, Decaprenylphosphoryl-beta-D-ribose oxidase (Mycobacterium tuberculosis (strain ATCC 25618 / H37Rv)) (UniProt P9WJF1).
T1 sequence (whole entry): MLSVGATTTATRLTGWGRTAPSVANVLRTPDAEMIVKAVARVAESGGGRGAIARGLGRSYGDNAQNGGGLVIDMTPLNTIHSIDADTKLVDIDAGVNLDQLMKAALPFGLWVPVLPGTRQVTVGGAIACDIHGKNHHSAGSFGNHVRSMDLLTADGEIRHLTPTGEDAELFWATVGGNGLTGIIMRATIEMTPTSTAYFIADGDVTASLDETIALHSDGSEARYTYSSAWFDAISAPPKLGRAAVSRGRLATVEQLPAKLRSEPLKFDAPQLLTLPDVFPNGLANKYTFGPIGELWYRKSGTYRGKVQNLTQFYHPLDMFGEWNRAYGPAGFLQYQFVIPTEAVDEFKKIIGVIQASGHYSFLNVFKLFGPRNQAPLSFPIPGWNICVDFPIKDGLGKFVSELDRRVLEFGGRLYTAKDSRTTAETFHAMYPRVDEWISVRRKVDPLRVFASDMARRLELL
Briefly: Inhibition of DprE1 in Mycobacterium tuberculosis H37Rv assessed as bacterial growth inhibition after 4 weeks.

Experiment [7] concerns Mycobacterium tuberculosis. Briefly: Bactericidal activity against Mycobacterium tuberculosis H37Rv under anaerobic condition at 1 to 50 fold MIC after 7 days. Format: functional, organism-based. The method in brief: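 Anaerobic H37Rv from the self-generated oxygen-depletion (Wayne) model exposed to 1×, 5×, 10×, 20× and 50× MIC in an anaerobic chamber for 7 days. CFU counted on 7H11/OADC plates.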

Usually IC50 stands for the concentration that gives 50% inhibition. For `CC(c1ccccc1C(F)(F)F)c1nc(C(=O)NCc2ccccc2)c(O)c(=O)n1C` (configuration not stated), the IC50 in experiment [1] and in experiment [2] was over 100 µM each time.

On to `Cn1c(Cc2ccccc2C(F)(F)F)nc(C(=O)NCc2ccccc2)c(O)c1=O`, for which the Activity entry in experiment [3] is “Dose-dependent effect”. Besides, the MIC in experiment [4] is 0.4 to 0.59 µM; in experiment [6] it was 3.13 µM (≈ 1.31 µg/mL). Moreover, the outcome in experiment [5] and in experiment [7] was inactive. Also, the IC50 in experiment [1] and in experiment [2] was over 100 µM throughout.

As to `Cn1c(Cc2ccccc2C(F)(F)F)nc(C(=O)Nc2ccccc2)c(O)c1=O`, the IC50 in experiment [1] and in experiment [2] was over 100 µM throughout.

As to `COc1c(C(=O)NCc2ccccc2)nc(Cc2ccccc2C(F)(F)F)n(C)c1=O`, the IC50 in experiment [1] and in experiment [2] was over 100 µM each time.

For the compound `CN(Cc1ccccc1)C(=O)c1nc(Cc2ccccc2C(F)(F)F)n(C)c(=O)c1O`, the IC50 in experiment [1] and in experiment [2] was over 100 µM each time.

As for `Cn1c(Cc2ccccc2C(F)(F)F)nc(C(=O)NCC2CCCCC2)c(O)c1=O`, the IC50 in experiment [1] and in experiment [2] was over 100 µM in each case.

For the compound `Cn1c(Cc2ccccc2)nc(C(=O)NCc2ccccc2)c(O)c1=O`, the IC50 in experiment [1] and in experiment [2] was over 100 µM throughout.

Take `CC(NC(=O)c1nc(Cc2ccccc2C(F)(F)F)n(C)c(=O)c1O)c1ccccc1` (configuration not stated): the IC50 in experiment [1] and in experiment [2] was over 100 µM throughout.

On to `Cn1c(Cc2ccccc2C(F)(F)F)nc(C(=O)NCc2ccc(F)cc2)c(O)c1=O`, for which the IC50 in experiment [1] and in experiment [2] was over 100 µM throughout.

In the case of `O=C(NCc1ccccc1)c1nc(Cc2ccccc2C(F)(F)F)[nH]c(=O)c1O`, the IC50 in experiment [1] and in experiment [2] was over 100 µM in each case.

Take `Cn1c(Cc2ccccc2C(F)(F)F)nc(C(=O)NCc2ccc3c(c2)OCO3)c(O)c1=O`: the IC50 in experiment [1] and in experiment [2] was over 100 µM in each case.

Regarding `Cn1c(Cc2ccccc2C(F)(F)F)nc(C(=O)NCc2cccnc2)c(O)c1=O`, the IC50 in experiment [1] and in experiment [2] was over 100 µM in each case.

For the compound `CCn1c(Cc2ccccc2C(F)(F)F)nc(C(=O)NCc2ccccc2)c(O)c1=O`, the 50% inhibitory concentration (IC50) in experiment [1] and in experiment [2] was over 100 µM throughout.

As to `Cn1c(Cc2ccccc2C(F)(F)F)nc(C(=O)CCc2ccccc2)c(O)c1=O`, the IC50 in experiment [1] and in experiment [2] was over 100 µM throughout.

In the case of `Cn1c(Cc2ccccc2C(F)(F)F)nc(C(=O)NCc2ccccn2)c(O)c1=O`, the IC50 in experiment [1] and in experiment [2] was over 100 µM each time.

For the compound `Cn1c(Cc2ccccc2C(F)(F)F)nc(C(=O)NCc2ccccc2F)c(O)c1=O`, the IC50 in experiment [1] and in experiment [2] was over 100 µM in each case.
